Entries after “also recorded” stand apart in the source; their conditions may differ. * marks the point of attachment. pNA = O=[N+]([O-])c1ccc(N*)cc1
Key:
[1] = tested on: Southampton norovirus 3C protease (SV3CP), Cys 139; experiment: X-ray structure of the SV3CP-MAPI complex; format: binding; conditions: cocrystal at 1.7 Å resolution, PDB 2IPH; crystals at pH 8.5
[2] = Solubility of the inhibitor in protein buffer; format: physicochemical; conditions: 10% DMSO had to be included in the buffer
[3] = target: T1, Southampton norovirus 3C protease (SV3CP) (Southampton virus, UniProt Q04544); format: biochemical; conditions: preincubation with millimolar concentrations of the inhibitor prior to addition of substrate; within the dead time of the experiment
T1 sequence (Q04544 1100-1280 limits assumed): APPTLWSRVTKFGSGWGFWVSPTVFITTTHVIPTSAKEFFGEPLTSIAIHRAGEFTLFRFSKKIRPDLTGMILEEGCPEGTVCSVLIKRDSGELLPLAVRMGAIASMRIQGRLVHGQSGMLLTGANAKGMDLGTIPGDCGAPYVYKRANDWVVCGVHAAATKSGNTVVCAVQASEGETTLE

[4] = target: T1, Southampton norovirus 3C protease (SV3CP); experiment: Mass spectrometry of the SV3CP-MAPI complex; format: binding; conditions: single major protein peak at 20045 Da
[5] = target: T1, Southampton norovirus 3C protease (SV3CP); experiment: Chromogenic pNA peptide substrate cleavage, initial rates at 405 nm; format: biochemical; conditions: compared with Ac-EFQLQ-pNA or other trial substrates; pH 8.5
Procedure, shortened: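 Recombinant SV3CP expressed in E. coli BL21(DE3) pLysS, self-excised from flanking sequences, purified by two cation-exchange steps. N-acetylated peptide-pNA substrates in DMSO, diluted into 100 mM Tris pH 8.5 with 5 mM β-mercaptoethanol (final substrate 0.1−3.0 mM, enzyme 0.1 mg/mL). A405 of samples read every 1 min for 10 min; initial rates gave KM, kcat and kcat/KM.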

| Substance | covalent binding mode [1] | solubility (in words) [2] | time to irreversible inactivation of the enzyme [3] [s] | binding stoichiometry [4] | kcat/KM, kcat and KM comparison in words [5] |
| --- | --- | --- | --- | --- | --- |
| acetyl-Glu-Phe-Gln-Leu-Gln-X [MAPI] | the active site thiol of Cys 139 is bound covalently to the C-terminal Michael-acceptor extension of the inhibitor MAPI | essentially insoluble | < 30 | one molecule of SV3CP plus one molecule of the inhibitor | – |
| Ac-DEFQLQ-pNA | – | – | – | – | had a kcat which was higher than that of Ac-EFQLQ-pNA although its proportionately higher KM meant that it was a slightly inferior substrate in terms of specificity constant |
| Ac-EFQLQ-pNA | – | – | – | – | had the highest kcat/KM ratio; also recorded: the best substrate in terms of specificity constant (kcat/KM ratio) |
